The record followed here is ChEMBL document CHEMBL2346584, “Microwave assisted nano (ZnO-TiO2) catalyzed synthesis of some new 4,5,6,7-tetrahydro-6-((5-substituted-1,3,4-oxadiazol-2-yl)methyl)thieno[2,3-c]pyridine as antimicrobial agents” (2013).

By MIC is commonly meant the smallest concentration in the dilution series that meets the test's criterion for growth inhibition. A lower MIC goes with greater potency.

≈ marks a conversion by molar mass, not a printed value. Calls of active or inactive are those of the source.

The test system of one experiment is Aspergillus niger. The experiment is described as follows: Antifungal activity against Aspergillus niger NCIM 1196 by agar method. It counts as functional. In a few lines:
(§1)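 MIC values were obtained with the standard agar method, with miconazole as the reference antifungal standard.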

Another experiment deals with Candida albicans. The experiment can be described thus: Antifungal activity against Candida albicans NCIM 3471 by agar method. The experiment is classed as functional. In a few lines:
as §1

Experiment [1] relates to Bacillus subtilis. The experiment is described as follows: Antibacterial activity against Bacillus subtilis NCIM 2063 by agar method. The experiment is classed as functional. The method in brief: (§2)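 Read-out was the minimum inhibitory concentration (MIC), determined by the standard agar method. Ciprofloxacin and ampicillin served as reference antibacterial standards.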

In experiment [2] the test system is Pseudomonas aeruginosa. The experiment is described as follows: Antibacterial activity against Pseudomonas aeruginosa NCIM 2036 by agar method. It counts as functional. In a few lines:
as §2

In the next experiment the test system is Escherichia coli. The experiment can be described thus: Antibacterial activity against Escherichia coli NCIM 2256 by agar method. The experiment is classed as functional. The method in brief:
as §2

For a further experiment, the system named is Staphylococcus aureus. The experiment is described as follows: Antibacterial activity against Staphylococcus aureus NCIM 2901 by agar method. It counts as functional. In a few lines: as §2
Experiment [3] concerns Pseudomonas aeruginosa. The experiment is described as follows: Antibacterial activity against Pseudomonas aeruginosa NCIM 2036 up to 400 ug/ml by agar method. It counts as functional, organism-based. The method in brief:
as §2

The test system of experiment [4] is Bacillus subtilis. The experiment can be described thus: Antibacterial activity against Bacillus subtilis NCIM 2063 up to 400 ug/ml by agar method. It counts as functional, organism-based. In a few lines: as §2

Regarding `c1c[nH]c(-c2nnc(CN3CCc4ccsc4C3)o2)c1`, the MIC in the experiment with Aspergillus niger was found to be 120 µg/mL (≈ 419 µM); with Candida albicans, 60 µg/mL (≈ 210 µM); in the experiment with Bacillus subtilis [1] it was 100 µg/mL (≈ 349 µM); in the experiment with Pseudomonas aeruginosa [2], 125 µg/mL (≈ 437 µM); against Escherichia coli, 50 µg/mL (≈ 175 µM); against Staphylococcus aureus, 75 µg/mL (≈ 262 µM).

For `Clc1ccc(COC(Cn2ccnc2)c2ccc(Cl)cc2Cl)c(Cl)c1` (stereo not given) [MICONAZOLE], the MIC in the experiment on Aspergillus niger was 12.5 µg/mL (≈ 30 µM); in the experiment on Candida albicans it was 25 µg/mL (≈ 60.1 µM).

As for `Clc1cccc(Cl)c1-c1nnc(CN2CCc3ccsc3C2)o1`, the MIC in the experiment on Aspergillus niger was 120 µg/mL (≈ 328 µM); with Candida albicans, 20 µg/mL (≈ 54.6 µM); with Bacillus subtilis [1] it was 50 µg/mL (≈ 137 µM); against Pseudomonas aeruginosa [2], 100 µg/mL (≈ 273 µM); in the experiment on Escherichia coli it was 50 µg/mL (≈ 137 µM); in the experiment with Staphylococcus aureus, 50 µg/mL (≈ 137 µM).

On to `Clc1ccccc1-c1nnc(CN2CCc3ccsc3C2)o1`, for which the MIC against Aspergillus niger was found to be 140 µg/mL (≈ 422 µM); against Candida albicans it was 80 µg/mL (≈ 241 µM); in the experiment on Bacillus subtilis [1], 100 µg/mL (≈ 301 µM); against Pseudomonas aeruginosa [2], 200 µg/mL (≈ 603 µM); in the experiment with Escherichia coli, 125 µg/mL (≈ 377 µM); with Staphylococcus aureus, 100 µg/mL (≈ 301 µM).

Take `Fc1ccc(-c2nnc(CN3CCc4ccsc4C3)o2)cc1`: the MIC in the experiment on Aspergillus niger is 60 µg/mL (≈ 190 µM); in the experiment on Candida albicans, 20 µg/mL (≈ 63.4 µM); with Bacillus subtilis [1], 50 µg/mL (≈ 159 µM); against Pseudomonas aeruginosa [2], 100 µg/mL (≈ 317 µM); with Escherichia coli, 25 µg/mL (≈ 79.3 µM); in the experiment with Staphylococcus aureus, 25 µg/mL (≈ 79.3 µM).

As to `Clc1ccc(-c2nnc(CN3CCc4ccsc4C3)o2)c(Cl)c1`, the MIC worked out at 60 µg/mL (≈ 164 µM) against Aspergillus niger; 20 µg/mL (≈ 54.6 µM) against Candida albicans; 75 µg/mL (≈ 205 µM) with Bacillus subtilis [1]; 125 µg/mL (≈ 341 µM) in the experiment on Pseudomonas aeruginosa [2]; 50 µg/mL (≈ 137 µM) with Escherichia coli; 75 µg/mL (≈ 205 µM) against Staphylococcus aureus.

For the compound `Oc1ccc(-c2nnc(CN3CCc4ccsc4C3)o2)cc1O`, the MIC against Aspergillus niger was 100 µg/mL (≈ 304 µM); against Candida albicans, 40 µg/mL (≈ 121 µM); with Escherichia coli it was 125 µg/mL (≈ 379 µM); in the experiment with Staphylococcus aureus, 100 µg/mL (≈ 304 µM). Further, the result in the experiment on Pseudomonas aeruginosa [3] and in the experiment with Bacillus subtilis [4] was inactive.

`CC1(C)S[C@@H]2[C@H](NC(=O)[C@H](N)c3ccccc3)C(=O)N2[C@H]1C(=O)O` [AMPICILLIN]: the MIC in the experiment with Bacillus subtilis [1] is 250 µg/mL (≈ 715 µM); with Pseudomonas aeruginosa [2] it was 100 µg/mL (≈ 286 µM); against Escherichia coli it was 100 µg/mL (≈ 286 µM); with Staphylococcus aureus, 250 µg/mL (≈ 715 µM).

For `COc1ccc(-c2nnc(CN3CCc4ccsc4C3)o2)cc1`, the MIC was 140 µg/mL (≈ 428 µM) with Aspergillus niger; 80 µg/mL (≈ 244 µM) with Candida albicans; 125 µg/mL (≈ 382 µM) in the experiment with Bacillus subtilis [1]; 175 µg/mL (≈ 534 µM) in the experiment on Pseudomonas aeruginosa [2]; 125 µg/mL (≈ 382 µM) in the experiment with Escherichia coli; 100 µg/mL (≈ 305 µM) in the experiment with Staphylococcus aureus.

`Oc1ccc(-c2nnc(CN3CCc4ccsc4C3)o2)cc1`: the MIC in the experiment with Aspergillus niger was found to be 140 µg/mL (≈ 447 µM); with Candida albicans, 60 µg/mL (≈ 191 µM); in the experiment with Escherichia coli, 175 µg/mL (≈ 558 µM); against Staphylococcus aureus it was 175 µg/mL (≈ 558 µM). In addition, the result in the experiment with Pseudomonas aeruginosa [3] and in the experiment on Bacillus subtilis [4] was inactive.

Regarding `c1csc(-c2nnc(CN3CCc4ccsc4C3)o2)c1`, the MIC against Aspergillus niger worked out at 80 µg/mL (≈ 264 µM); against Candida albicans, 40 µg/mL (≈ 132 µM); against Bacillus subtilis [1], 50 µg/mL (≈ 165 µM); against Pseudomonas aeruginosa [2], 150 µg/mL (≈ 494 µM); with Escherichia coli, 25 µg/mL (≈ 82.4 µM); against Staphylococcus aureus, 75 µg/mL (≈ 247 µM).

In the case of `c1ccc(-c2nnc(CN3CCc4ccsc4C3)o2)nc1`, the minimum inhibitory concentration (MIC) in the experiment with Aspergillus niger stood at 60 µg/mL (≈ 201 µM); against Candida albicans, 40 µg/mL (≈ 134 µM); in the experiment with Bacillus subtilis [1], 100 µg/mL (≈ 335 µM); against Pseudomonas aeruginosa [2], 150 µg/mL (≈ 503 µM); in the experiment on Escherichia coli it was 50 µg/mL (≈ 168 µM); in the experiment with Staphylococcus aureus, 50 µg/mL (≈ 168 µM).

Consider `O=C(O)c1cn(C2CC2)c2cc(N3CCNCC3)c(F)cc2c1=O` [CIPROFLOXACIN], for which the MIC in the experiment on Escherichia coli amounted to 25 µg/mL (≈ 75.4 µM); against Staphylococcus aureus it was 50 µg/mL (≈ 151 µM).

As for `c1ccc(-c2nnc(CN3CCc4ccsc4C3)o2)cc1`, the MIC in the experiment with Aspergillus niger worked out at 160 µg/mL (≈ 538 µM); with Candida albicans it was 80 µg/mL (≈ 269 µM); against Bacillus subtilis [1], 150 µg/mL (≈ 504 µM); against Pseudomonas aeruginosa [2], 300 µg/mL (≈ 1010 µM); in the experiment on Escherichia coli it was 150 µg/mL (≈ 504 µM); in the experiment with Staphylococcus aureus it was 125 µg/mL (≈ 420 µM).

Take `Clc1ccc(-c2nnc(CN3CCc4ccsc4C3)o2)cc1`: the MIC was 100 µg/mL (≈ 301 µM) with Aspergillus niger; 60 µg/mL (≈ 181 µM) in the experiment with Candida albicans; 100 µg/mL (≈ 301 µM) in the experiment on Bacillus subtilis [1]; 250 µg/mL (≈ 753 µM) with Pseudomonas aeruginosa [2]; 100 µg/mL (≈ 301 µM) with Escherichia coli; 75 µg/mL (≈ 226 µM) in the experiment on Staphylococcus aureus.
